RGS4 pot: RGS4 potentiators or activators, primary screen, cell-based, HEK293 M3R inducible RGS4, calcium flux; B-score at 10 µM; carbachol calcium flux Fluo4; active compounds read low; 310,000 compounds, 0.92% hits;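 active = B-score of the integrated calcium signal more than 4 SD below the library mean, with starting fluorescence not abnormally high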;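 also: negative B-score means reduced calcium response which marks RGS4 activation or potentiation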
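test system = HEK293 cells with stable M3R and inducible RGS4 | schedule = recording 10 s baseline at 1 Hz, 100 s post-agonist | technique = Fluo4-AM (2 µM) calcium-flux fluorescence, kinetic read | measure = Agonist-evoked peak-minus-minimum fluorescence over baseline, integrated ratio, B score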
RGS4 block: RGS4 inhibitors, primary screen, cell-based, HEK293 M3R inducible RGS4, calcium flux | Regulator of G-protein signaling 4 (Homo sapiens), P49798 | Fluo-4 calcium flux; active compounds read high; triggered by carbachol at its EC20 | 310,000 compounds, 0.45% hits | B-score at 10 µM | AID 463165, 2010;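 active = B-score, a plate-corrected calcium signal, over three deviations above library mean, with baseline fluorescence within five deviations of library mean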;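 also: RGS4 expression induced by doxycycline in cells with stable M3 receptor; B-score is computed from the integrated fluorescence ratio over baseline after carbachol; higher B-score means a larger calcium signal and so more RGS4 inhibition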
Target sequence (P49798 whole entry, looked up): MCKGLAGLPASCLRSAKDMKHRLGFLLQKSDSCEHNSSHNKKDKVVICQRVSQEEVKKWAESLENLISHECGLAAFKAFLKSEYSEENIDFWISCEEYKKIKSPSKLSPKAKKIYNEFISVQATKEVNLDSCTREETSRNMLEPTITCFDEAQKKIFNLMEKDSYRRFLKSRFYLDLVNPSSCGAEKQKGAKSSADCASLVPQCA
MrgX1 allo act: positive allosteric modulators of MrgX1, primary screen, HEK293 cells, Fluo-4 calcium flux; Mas-related G-protein coupled receptor member X1 (Homo sapiens), Q96LB2; FDSS; active compounds read high; B-score at 10 µM; 310,000 compounds, 0.63% hits;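 active = plate-corrected calcium response at least 3 library SD above typical, normal starting fluorescence, not activating the receptor alone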;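 also: compound read alongside a low EC10 to EC30 dose of BAM8-22 agonist; peak minus trough fluorescence over baseline measured at the second addition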
Target sequence (Q96LB2 whole entry, looked up): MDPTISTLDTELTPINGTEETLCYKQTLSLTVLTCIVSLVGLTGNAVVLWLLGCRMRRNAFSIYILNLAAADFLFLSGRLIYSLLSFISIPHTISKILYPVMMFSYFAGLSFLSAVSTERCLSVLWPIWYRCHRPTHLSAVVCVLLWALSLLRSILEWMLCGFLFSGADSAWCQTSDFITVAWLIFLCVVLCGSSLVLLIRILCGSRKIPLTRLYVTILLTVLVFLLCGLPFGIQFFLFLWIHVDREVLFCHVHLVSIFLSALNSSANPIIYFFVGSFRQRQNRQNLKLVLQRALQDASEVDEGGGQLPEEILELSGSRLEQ
MrgX1 agonist: agonists of human MrgX1 receptor, primary screen, HEK293 cells, Fluo-4 calcium flux | B-score at 10 µM | Fluo-4 calcium fluorescence, agonist mode; active compounds read high | Mas-related G-protein coupled receptor member X1 (Homo sapiens), Q96LB2 | AID 588627, 2011 | 310,000 compounds, 0.44% hits;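 active = calcium response B-score plate-corrected fluorescence ratio at least 3 library SD, with starting fluorescence B-score inside 5 SD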
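Assay system: stable human MrgX1 HEK293 cell line. Quantity: 15,000 cells per well. Schedule: cells plated overnight, dye loaded 0.5 h 37 °C, 0.5 h room temperature. Detection: Fluo-4 NW calcium-flux fluorescence, kinetic read. Read-out basis: peak-minus-minimum fluorescence over baseline, converted to B scores. Control set: positive and negative control wells on each plate.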
MrgX1 antagonist: antagonists of human MrgX1 receptor, primary screen, HEK293 cells, Fluo-4 calcium flux. Mas-related G-protein coupled receptor member X1 (Homo sapiens), Q96LB2. BAM8-22 antagonism; active compounds read low. B-score at 10 µM. 310,000 compounds, 1.3% hits;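 active = calcium-response B-score plate-corrected more than 3 library SD below zero, starting fluorescence within 5 deviations, no agonist response on first addition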;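 also: peak minus trough fluorescence over baseline after final BAM8-22 challenge near maximal dose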
MrgX1 ant reconf: MrgX1 receptor antagonists, duplicate retest, confirmation, HEK293 cells, Fluo-4 calcium flux | shares compounds with MrgX1 antagonist | 2,300 compounds, 19% hits | remaining BAM8-22 calcium response % of control (active compounds read low), % at 10 µM | BAM8-22 calcium flux; active compounds read low;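 active = remaining agonist calcium response no higher than 100% minus 3 SD of agonist-only control wells, with starting fluorescence near control levels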;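 also: agonist BAM8-22 given at a near maximal EC90 to ECmax level; peak minus minimum fluorescence divided by baseline after agonist addition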
HEK293 Ca flux: nonspecific calcium signal in parental HEK293, confirmation, counter-screen for MrgX1 antagonist project, parental HEK293 cells, Fluo-4 calcium flux. shares compounds with MrgX1 antagonist. Fluo-4 calcium fluorescence, FDSS. fluorescence ratio F(max-min)/F0 at 10 µM. 4,000 compounds, 2% hits. AID 624111, 2012;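 active = duplicate-averaged calcium fluorescence ratio at least three times the standard deviation of buffer wells, a nonspecific response in parental cells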
HEK293 Ca counter: calcium response in parental HEK293 cells, primary screen, counter-screen for MrgX1 allosteric activator project, cell-based, Fluo-4 calcium flux, duplicate; shares compounds with MrgX1 antagonist; Fluo-4 fluorescence ratio; active compounds read high; fluorescence ratio F(max-min)/F0 at 10 µM; 4,000 compounds, 0.4% hits;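 active = calcium fluorescence ratio, averaged over duplicates, at least 3 SD of the buffer-well ratio, meaning a nonspecific response in receptor-free cells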;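 also: untransfected parental HEK293 lacking MrgX1 used as counterscreen for MrgX1 allosteric activators; fluorescence change taken during the second addition on a kinetic imager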
HEK293 Ca cntr2: calcium response in parental HEK293 cells, primary screen, counter-screen for MrgX1 agonist project, cell-based, Fluo-4 calcium flux, duplicate, agonist mode; shares compounds with MrgX1 antagonist; Fluo-4 calcium fluorescence (FDSS); active compounds read high; fluorescence ratio F(max-min)/F0 at 10 µM; 4,000 compounds, 8.7% hits; AID 624115, 2012;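 active = calcium fluorescence ratio at least three times the spread of buffer wells, meaning a non-specific response in parental cells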
* marks the source's active call; other numbers are inactive results; i = inactive; . = no result shown. Compounds with a hit are over-represented: about 3.5% of the library has one in this group of screens.

SMILES	RGS4 pot	RGS4 block	MrgX1 allo act	MrgX1 agonist	MrgX1 antagonist	MrgX1 ant reconf	HEK293 Ca flux	HEK293 Ca counter	HEK293 Ca cntr2
CN(C)C(CNC(=O)CCc1nc2sc3c(c2c(=O)[nH]1)CCCC3)c1ccccc1 (stereo not given)	i	i	i	i	-6.48*	i	i	i	i
CC(OC(=O)CCCC(=O)Nc1ccccc1)C(=O)c1ccccc1 (stereo not given)	i	i	i	i	i	.	.	.	.
CCOC(=O)N1CCN(C2CC(=O)N(c3ccc(F)cc3)C2=O)CC1 (stereo not given)	i	i	i	i	-5.89*	i	i	i	i
Cc1ccc(N2C(=O)c3ccccc3NC2C(C)Cc2ccc3c(c2)OCO3)cc1 (stereo not given)	i	i	i	i	-5.13*	i	i	i	i
Oc1c(Cl)cc(Cl)cc1/C=C/c1ccc2cccc(O)c2n1	i	i	i	i	-7.73*	i	i	i	i
COc1ccc(-c2nc3ccccc3c(=O)n2CCOc2ccccc2C)cc1	i	i	i	i	-7.01*	i	i	i	i
O=C1CCc2cc(S(=O)(=O)N3CCN(c4ccccc4F)CC3)ccc2N1	i	i	i	i	-4.99*	i	i	i	i
NC(=S)Nc1ccc(Cl)cc1Cl	i	i	i	i	-6.49*	i	i	i	i
C=CCn1c(SCCOc2ccccc2)nnc1C(C)NC(=O)c1ccccc1 (stereo not given)	i	i	i	i	i	.	.	.	.
CCc1nc(N2CCOCC2)c(C#N)c2c1CCCC2	i	i	i	i	i	.	.	.	.
CC(C)c1ccc(O)c(NC(=O)c2cncc(Br)c2)c1	i	i	i	i	-7.8*	i	i	i	i
Cc1ccccc1S(=O)(=O)Cc1ccc(C(=O)NCCCN2CCCC(C)C2)o1 (stereo not given)	i	i	i	i	i	.	.	.	.
CCN(CC)S(=O)(=O)c1ccc(N2CCN(S(=O)(=O)c3ccccc3)CC2)nc1	i	i	.	.	.	.	.	.	.
COc1ccc(CC(=O)NC2CC(C)(C)NC(C)(C)C2)cc1OC	i	i	i	i	i	.	.	.	.
Cc1ccc(SCCNS(=O)(=O)c2ccc(F)cc2)cc1	i	i	i	i	i	.	.	.	.
CC(C)N(Cc1nccn1C)C(=O)CC1C(=O)NCCN1Cc1ccc(F)c(F)c1 (stereo not given)	i	i	i	i	-6.46*	72.1%*	i	i	i
Cc1ccccc1CSCCNS(C)(=O)=O	i	i	i	i	-5.34*	i	i	i	i
CCCCNC(=O)N1CCOCCOCCN(C(=O)NCCCC)CCOCC1	i	i	i	i	-4.62*	i	i	i	i

Bioassay records deposited in PubChem BioAssay by Johns Hopkins Ion Channel Center.
